Experimental data of several laboratories.
Compare with care: the assays were run in different laboratories.
Target: Muscarinic acetylcholine receptor M1 (CHRM1, Homo sapiens, UniProt P11229)
Tested at: 10 µM
One construct used (P11229 1-460): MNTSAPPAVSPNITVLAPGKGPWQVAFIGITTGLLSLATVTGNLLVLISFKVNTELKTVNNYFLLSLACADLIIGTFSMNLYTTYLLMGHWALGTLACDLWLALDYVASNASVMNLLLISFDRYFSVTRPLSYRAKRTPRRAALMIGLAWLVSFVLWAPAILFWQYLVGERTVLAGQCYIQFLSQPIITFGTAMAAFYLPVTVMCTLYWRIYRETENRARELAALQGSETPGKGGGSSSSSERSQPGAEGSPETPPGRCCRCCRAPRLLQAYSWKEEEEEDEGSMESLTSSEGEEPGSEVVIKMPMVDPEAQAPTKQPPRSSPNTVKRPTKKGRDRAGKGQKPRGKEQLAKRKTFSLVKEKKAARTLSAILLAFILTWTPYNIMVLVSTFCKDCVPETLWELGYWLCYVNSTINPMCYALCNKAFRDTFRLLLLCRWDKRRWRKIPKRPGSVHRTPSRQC

SMILES	assay	inhibition [%]
N#Cc1cc(Cn2c(N3CCCC3)nc3ccccc32)ccc1F	ligand displacement	-15.5
O=C(Nc1ccc(S(=O)(=O)N2CCC(Cl)CC2)cc1)c1ccc([N+](=O)[O-])o1	ligand displacement, radioligand	2
O=C1N=C(N2CCCCN2)S/C1=C\c1ccc(F)cc1O	ligand displacement, radioligand	< 10
CCCNc1nc2ccccc2n1Cc1ccc(Cl)cc1	ligand displacement	-16.1
Oc1cccc(Nc2nc(-c3ccc(F)cc3F)cs2)c1	cell-free assay	-66
CCN(CC)c1ccc(C2Nc3ccc(C(=O)c4ccccc4)cc3NC3=C2C(=O)CC(C)(C)C3)cc1 (centres unmarked)	ligand displacement, radioligand	-4
CCN(Cc1ccccc1C(F)(F)F)C(=O)C1CCN(S(=O)(=O)c2ccc3[nH]ncc3c2)CC1	ligand displacement, radioligand	1
O=C(c1ccc(Cl)cc1)N(Cc1ccccc1)C1CCCCC1	cell-free assay	-25.8
